Only some compounds are listed: those with a hit (about 2.6% of all), similar ones and a draw of the others.
STEP inh = blocks human striatal-enriched tyrosine phosphatase; recombinant STEP, OMFP fluorogenic substrate, fluorescence; inhibition, % at 20 µM; 0.25% of 360,000 active;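 active = inhibition at 20 µM, scaled per plate between control wells, above about 37%, limit read from the data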;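 note: 0% = DMSO with enzyme and substrate and 100% = substrate only without enzyme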
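Assay system: isolated STEP enzyme / Timing: 20 min at room temperature, dark / Doses: 20 µM, 1% DMSO / Technique: fluorescence intensity, excitation 480 nm, emission 540 nm / Reagent: fluorogenic phosphatase substrate OMFP at 25 µM final / Measure: percent inhibition scaled to no-enzyme and uninhibited-enzyme controls, plate-pattern corrected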
Scp-1 inhibitor = inhibitors of human Scp-1 phosphatase. Q9GZU7. Recombinant Scp1, phosphopeptide, malachite green phosphate absorbance. inhibition, % at 20 µM. 0.88% of 340,000 active;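 active = inhibition above about 50% at 20 µM, limit read from the data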;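 note: plate controls were DMSO wells with enzyme for no effect and wells lacking enzyme for full effect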
Target sequence (Q9GZU7 76-261 limits assumed): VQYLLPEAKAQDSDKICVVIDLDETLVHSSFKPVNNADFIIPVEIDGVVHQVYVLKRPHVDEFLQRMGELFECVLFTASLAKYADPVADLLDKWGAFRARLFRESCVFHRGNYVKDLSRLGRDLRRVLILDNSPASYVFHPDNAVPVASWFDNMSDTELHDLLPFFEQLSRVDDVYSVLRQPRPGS
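Material – SCP-1 phosphatase catalytic domain, residues 76-261 · Buffer or medium – Acidic Tris acetate buffer with magnesium and detergent · Also added – Phospho 17-mer peptide substrate · Compound – single 20 µM dose, 1% DMSO · Times – 45 min room-temperature reaction, 5 min colour, 30 min stabiliser · Technique – Phosphate-binding colour reagent, absorbance read at 630 nm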
NadD block = NadD (S. aureus) enzyme inhibition; 0.78% of 360,000 active; AID 602399; inhibition, % at 20 µM; purified NadD enzyme, colorimetric absorbance read-out; in the data active = inhibition above about 26%
rCAG RNA binder = r(CAG) repeat RNA binding | 1.3% of 370,000 active | TO-PRO-1 dye displacement fluorescence | inhibition, % at 3 µM;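 active = inhibition above the plate cutoff, the mean of all test compounds on that plate plus 3 SD, cut at about 35% in these data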;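 note: 0% = DMSO alone and 100% = 100 µM mitoxantrone as full dye displacement; higher means more dye released from RNA so lower well fluorescence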
LMPTP inh = blocks human LMPTP phosphatase; recombinant LMPTP-A, OMFP fluorogenic substrate, fluorescence intensity; AID 651560; 0.22% of 360,000 active; P24666; inhibition, % at 20 µM;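 active = compounds that cut the enzyme signal by at least half of the control window in the single-dose screen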;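 note: plate controls were DMSO wells with enzyme plus substrate for no effect and substrate without enzyme for full effect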
Target sequence (P24666 whole entry, looked up): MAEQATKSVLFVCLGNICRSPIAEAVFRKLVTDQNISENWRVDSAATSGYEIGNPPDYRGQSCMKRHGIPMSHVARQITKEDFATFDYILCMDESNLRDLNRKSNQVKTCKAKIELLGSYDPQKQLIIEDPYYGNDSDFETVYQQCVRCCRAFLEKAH
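Assay system: LMPTP-A, protein tyrosine phosphatase of low molecular weight / Medium: pH 6.0 Bis-Tris buffer with DTT and Triton X-100 / Schedule: 50 min enzyme reaction at room temperature, protected from light / Measured by: endpoint fluorescence intensity from OMFP dephosphorylation / Read-out basis: % inhibition relative to no-enzyme and uninhibited control wells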
STEP conf = STEP (human) phosphatase inhibition, single concentration confirmation | shares compounds with STEP inh | recombinant STEP, OMFP fluorogenic substrate, fluorescence | inhibition, % at 20 µM | 32% of 520 active | AID 623866; call rule not given here;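 note: 0% = enzyme with substrate plus DMSO and 100% = substrate without enzyme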
An asterisk follows results filed as active; . = no result shown.

SMILES	STEP inh	Scp-1 inhibitor	NadD block	rCAG RNA binder	LMPTP inh	STEP conf
Cc1ccc(Cn2cc(COC(=O)N3CCOCC3)nn2)cc1	.	.	.	0	.	.
COC(=O)[C@]12C[C@H](CC(=O)NCc3ccc(C)o3)C(=O)N(Cc3ccc4c(c3)OCO4)C1=C[C@H](C(C)C)O[C@@H]2C1CC1	.	.	.	5	.	.
Cc1c(C(=O)O)[nH]c2c1C(=O)CC(c1ccccc1)C2 (stereo not drawn)	-1	-10	2	1	0	.
O=C(CCNC(=O)c1ccc([N+](=O)[O-])cc1)Nc1ccc(F)cc1	-2	-5	-2	-3	-1	.
COc1ccc(Nc2nc(=O)c3cc([N+](=O)[O-])ccc3s2)cc1	43*	1	11	1	80*	-4
O=C(N/N=C/C=C/c1ccccc1[N+](=O)[O-])c1cc(-c2cccnc2)nc2ccccc12	1	-2	22	8	3	.
COc1ccc(CN(C)CC#Cc2ccccc2)c(OC)c1	.	.	.	-2	.	.
CNS(=O)(=O)c1cc(N)ccc1C	-3	-3	-1	-1	-1	.
COC(=O)c1sc(NC(=O)/C=C/c2ccccc2Cl)nc1C	57*	46	2	5	36	1
COc1ccc(NC(=O)CCCN2C(=O)/C(=C\c3ccco3)SC2=S)cc1	1	-5	9	16	0	.
O=C(N/N=C/c1ccc(Br)s1)c1ccc([N+](=O)[O-])cc1	69*	-5	-4	0	80*	-8
OCCN1CCN(C(=S)c2ccc(Cl)c(Cl)c2)CC1	90*	-6	-1	0	0	60*
CCOC(=O)[C@]12CCCC3=C1N(CCC3)C(=O)[C@@H](CC(=O)N1CCN(C(=O)c3ccco3)CC1)C2	.	.	.	4	.	.
CCc1ccc(Nc2nc(N)nc(CSc3nc4ccccc4s3)n2)cc1	43*	-11	-7	0	-2	8
CC(=O)N1C[C@H]2CON(C)[C@H]2C[C@H]1c1ccccc1-c1ccccc1	.	.	.	3	.	.
O=C(NC1CCCCCC1)C(=S)NC1CCCCC1	57*	-6	-4	3	-1	31*
CC(C)NC(=O)N[C@H]1C[C@@H]2O[C@H](CO)CC[C@@H]2O[C@@H]1CCc1ccc(-c2ccccc2F)cc1	.	.	.	3	.	.
CCc1ccc(NC(=O)Cc2cn(C)c3ccccc23)cc1	44*	-6	-2	-1	5	48*
CCOc1ccc(C=NNC(=O)c2cc(-c3ccc(Cl)cc3)n[nH]2)cc1	.	.	.	10	.	.
O=S(=O)(O)c1cc(O)c2cc(Nc3ccccc3)ccc2c1	72*	88*	15	43*	83*	100*
COc1ccc(NC(=O)CN2C(=O)COc3ccc(C)cc32)c(OC)c1	72*	-7	-7	-5	-1	0
NC(=O)CSc1nc2cc(S(=O)(=O)N3CCOCC3)ccc2o1	56*	7	-2	3	-1	1
O=C(CSc1nnc(-c2ccccn2)n1-c1ccccc1)c1ccc(Cl)c(Cl)c1	.	.	.	1	.	.
Cc1ccc2nc(Nc3ccc(F)cc3)c3nncn3c2c1	45*	-13	-8	7	27	6
S=c1nc[nH]c2c1ncn2-c1ccc(Cl)cc1	86*	5	3	3	1	38*
SMILES	STEP inh	Scp-1 inhibitor	NadD block	rCAG RNA binder	LMPTP inh	STEP conf
CCNc1nc(NC(N)=S)nc(NC(C)(C)C)n1	37*	-9	2	-1	2	10
COc1ccc(NC(=O)c2cc(=O)c3ccccc3o2)cc1Cl	42*	36	5	1	1	28*
Nc1c(C(=O)N/N=C/c2ccc([N+](=O)[O-])cc2)cnn1-c1ccccc1	52*	17	-2	1	19	24
O=C1CCCN1CCCNC(=S)Nc1ccc(F)cc1	43*	6	1	0	-1	2
O=C(Nc1nc2ccccc2s1)c1ccc(Cl)s1	-2	-12	-1	3	-1	.
CCN1CCN(C(=S)c2ccc(O)cc2)CC1	88*	2	0	-4	0	49*
CCN1CCN(C(=S)c2ccc(Br)cc2)CC1	88*	-4	-11	-5	0	45*
Cc1ccc(S(=O)(=O)/N=C2/C=C(C3C(=O)CC(C)(C)CC3=O)C(=O)c3ccccc32)cc1	-2	0	5	17	1	.
CN1CCN(C(=S)C(=O)Nc2ccccc2)CC1	41*	-2	-4	2	0	23
O=C(O)c1ccc(/C=C2/SC(=S)N(Cc3ccccc3)C2=O)cc1	3	-8	0	6	2	.
COC(=O)C1=C(CS(=O)(=O)c2ccc(Cl)cc2)NC(=O)NC1c1ccc(O)cc1 (stereo not drawn)	93*	8	-5	1	-1	1
Nc1[nH]c(C(=O)c2ccccc2)c(-c2cc(F)ccc2Br)c1C(=O)NCCc1c[nH]c2ccccc12	.	.	.	13	.	.
CCCCCn1c(NC(=O)c2ccco2)c(S(=O)(=O)c2ccc(C)cc2)c2nc3ccccc3nc21	4	-4	14	18	5	.
O=C(Nc1ccc(C(=O)O)cc1)/C(=C\c1ccco1)NC(=O)c1ccccc1	-2	-4	0	3	-2	.
O=C(Nc1ccccc1)Nc1nc2ncccn2c1-c1ccc(F)c(F)c1	.	.	.	3	.	.
N#C/C(=C/c1ccc(OCc2ccc(C(=O)O)cc2)c(Br)c1)c1cccc(F)c1	94*	50*	10	17	86*	16
COC(=O)[C@@]12CCCCC3=C1N(CCC3)C(=O)[C@H]2CC(=O)NCc1cccs1	.	.	.	0	.	.
Cc1n[nH]c(C)c1S(=O)(=O)NC(C)Cc1ccccn1 (stereo not drawn)	.	.	.	4	.	.
CCc1ccccc1NC(=O)c1cccc(NC(=O)/C=C/c2ccco2)c1	1	-24	3	10	-1	.
COc1ccc(NC(=S)NCCCN2CCCC2=O)c(OC)c1	46*	3	-2	-1	-1	24
S=C(c1cn(CCOc2ccccc2)c2ccccc12)N1CCCC1	97*	9	3	0	2	63*
Fc1ccc(-n2c(=S)[nH]c3cccnc32)cc1	65*	-4	0	2	1	17
Cc1cccc(N2CCN(C(=O)CCNS(=O)(=O)c3ccc4c(c3)oc(=O)n4C)CC2)c1C	74*	7	-2	3	0	1
COC(=O)C[C@H]1CC[C@H]2[C@H](COc3ccc(NC(=O)Cc4cccs4)cc3C(=O)N2C)O1	.	.	.	4	.	.
CCNC(=O)N1CCN(c2ccc(N3CCN(C(=O)NCC)[C@@H](C)C3)c(C)c2)[C@H](C)C1	.	.	.	0	.	.
CC1(C)Cc2c(sc(N)c2C#N)C(C)(C)N1	44*	-3	-1	-3	1	28
CC(=O)N1CCc2cc(S(=O)(=O)NCCC(=O)N(C)C3CCCCC3)ccc21	.	.	.	0	.	.
